In ChEMBL document CHEMBL4665795, “Synthesis and Evaluation of 4-Hydroxycoumarin Imines as Inhibitors of Class II Myosins” (J Med Chem, 2020):
The source made the active and inactive calls. The rule behind the calls is not given here.

Legend:
[1] = Inhibition of actin-activated rabbit skeletal muscle myosin 2 assessed as phosphate level incubated for 6 to 24 mins by spectrophotometric method; parameters: species or system Oryctolagus cuniculus
How it was run: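 Actin-activated ATPase run at 30 °C in assay buffer with 32 µM actin and 2 mM ATP. Phosphate production followed over time by absorbance in stopped-time format. IC50 from four-parameter logistic fit. N is the number of fully independent titrations.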

Mus musculus [2] = species: Mus musculus; test: Inhibition of C57Bl6 mouse skeletal muscle myosin assessed as inhibition of phrenic nerve stimulation-induced contraction in mouse diaphragm at 100 uM relative to control
How it was run: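 Mouse phrenic nerve-hemidiaphragm preparation used ex vivo. Muscle contraction evoked by phrenic nerve stimulation, recorded with and without compound.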

Mus musculus [3] = species: Mus musculus; test: Inhibition of C57Bl6 mouse […] assessed as reduction in action potential in mouse diaphragm at 100 uM
HL-60 = test: Cytotoxicity against human HL-60 cells assessed as reduction in cell viability incubated for 48 hrs by hemocytometer based trypan-blue exclusion assay; conditions: HL-60, 48 h
[4] = Selectivity ratio of IC50 for actin-activated bovine heart muscle myosin 2 to IC50 for actin-activated rabbit skeletal muscle myosin 2
[5] = Competitive binding affinity to skeletal myosin S1 (unknown origin) assessed as reduction in Blebbistatin-induced fluorescence intensity incubated for 1 hr by fluorescence based assay; parameters: species or system Homo sapiens
[6] = Kinetic solubility in pH 7.4 PBS incubated for 1 hr; type: physicochemical; conditions: for Kinetic_solubility: buffer, pH 7.4, 1 h
[7] = Half life in pH 7.4 PBS at 100 uM by UV-VIS spectroscopic method; type: physicochemical
[8] = Inhibition of rabbit skeletal muscle myosin 2 assessed as reduction in actin-sliding velocity incubated for 1 min by inverted microscopic analysis; parameters: species or system Oryctolagus cuniculus
How it was run: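 In vitro motility assay at 30 °C with skeletal myosin loaded at 100 µg mL-1 on a coverslip. Fluorescent actin filament sliding velocity recorded across compound concentrations. IC50 obtained by curve fit.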

[9] = Inhibition of actin-activated rabbit skeletal muscle myosin 2; parameters: species or system Oryctolagus cuniculus
[10] = Binding affinity to skeletal myosin S1 (unknown origin) assessed as fluorescence intensity in presence of ATP; parameters: species or system Homo sapiens
How it was run: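 Skeletal myosin S1 binding read by fluorescence of 2 µM blebbistatin probe (λex 440 nm, em 560 nm) in assay buffer with 1 mM ATP at 22-25 °C. Signal without S1 was subtracted and normalised to Fmax. Direct Kd came from S1 titration fit to a quadratic single-site equation. Competition used 1 µM S1 and 1 hr incubation with analog; IC50 from a four-parameter fit was converted to Ki. N = 1.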

Row | Structure (SMILES) | IC50 [1] [µM] | inhibition (Mus musculus [2]) [%] | inhibition (Mus musculus [3]) | Ratio IC50 [4] | other results
1 | C/N=C(\C)c1c(O)c2ccccc2oc1=O | ≥ 100 | 80 | Active | – | IC50 (HL-60): 408 µM
2 | C/C(=N\CCCO)c1c(O)c2ccccc2oc1=O | 31 | 72 | Active | 1.2 | –
3 | C/C(=N\CC1CCCCC1)c1c(O)c2ccccc2[nH]c1=O | ≥ 100 | 72 | Active | – | –
4 | CC(=N)c1c(O)c2ccccc2oc1=O | ≥ 100 | 73 | Active | – | –
5 | C/C(=N\Cc1ccccc1)c1c(O)c2ccccc2[nH]c1=O | ≥ 100 | 16 | – | – | –
6 | C/C(=N\Cc1ccccc1)c1c(O)c2ccccc2oc1=O | 0.8 | – | – | 9.1 | IC50 [5]: 5.3 µM; Ki [5]: 0.8 µM; Kinetic_solubility [6]: 103 µM; IC50 (HL-60): 801 µM
7 | CCC/N=C(\C)c1c(O)c2ccccc2oc1=O | 31 | – | – | 1.7 | –
8 | CCCC/N=C(\C)c1c(O)c2ccccc2n(C)c1=O | ≥ 100 | – | – | – | –
9 | C/C(=N\Cc1ccccc1)c1c(O)c2cc([N+](=O)[O-])ccc2oc1=O | ≥ 100 | – | – | – | –
10 | CCCCC/N=C(\C)c1c(O)c2ccccc2[nH]c1=O | ≥ 100 | 99 | Active | – | –
11 | C/C(=N\CC(C)C)c1c(O)c2ccccc2[nH]c1=O | ≥ 100 | 71 | Active | – | –
12 | CC/C(=N\Cc1ccccc1)c1c(O)c2ccccc2oc1=O | ≥ 100 | – | – | – | –
13 | C/C(=N\Cc1ccncc1)c1c(O)c2ccccc2oc1=O | 8.5 | 98 | inactive | > 12 | solubility kinetic at 1 h ([6]; PBS, pH 7.4, read-out: Kinetic_solubility): > 400 µM; half-life at 100 µM [7]: 84 h
14 | CCC(C)/N=C(\C)c1c(O)c2ccccc2oc1=O (configuration not stated) | ≥ 100 | 21 | – | – | –
15 | CCC/N=C(\C)c1c(O)c2ccccc2[nH]c1=O | ≥ 100 | 41 | – | – | –
16 | C/C(=N\Cc1cccnc1)c1c(O)c2ccccc2oc1=O | 3 | – | – | 5.6 | –
17 | CCCCCC/N=C(\C)c1c(O)c2ccccc2oc1=O | 1.2 | – | – | 2.4 | –
18 | C/C(=N\Cc1ccccn1)c1c(O)c2ccccc2oc1=O | 6.8 | 86 | Active | 3.2 | –

Row | Structure (SMILES) | IC50 [1] [µM] | inhibition (Mus musculus [2]) [%] | inhibition (Mus musculus [3]) | Ratio IC50 [4] | other results
19 | CCCC/N=C(\C)c1c(O)c2ccccc2[nH]c1=O | ≥ 100 | 48 | – | – | –
20 | CCC(C)/N=C(\C)c1c(O)c2ccccc2[nH]c1=O (configuration not stated) | ≥ 100 | 98 | Active | – | –
21 | C/C(=N\C(C)C)c1c(O)c2ccccc2oc1=O | ≥ 100 | 94 | Active | – | –
22 | C/C(=N\CCO)c1c(O)c2ccccc2[nH]c1=O | ≥ 100 | 94 | Active | – | –
23 | C/C(=N\OCc1ccccc1)c1c(O)c2ccccc2oc1=O | ≥ 100 | – | – | – | –
24 | CCCC/N=C(\C)c1c(O)c2ccccc2oc1=O | 2.1 | 96 | inactive | 2.8 | IC50 [8]: 2.8 µM; Kinetic_solubility [6]: 607 µM
25 | CCCCC/N=C(\C)c1c(O)c2ccccc2oc1=O | 2 | – | – | 3.3 | –
26 | CCCCC/N=C(\C)c1c(O)c2cc([N+](=O)[O-])ccc2oc1=O | ≥ 100 | – | – | – | –
27 | C/C(=N\Cc1ccc(C)cc1)c1c(O)c2ccccc2oc1=O | 0.8 | – | – | 9.9 | –
28 | C/C(=N\Cc1cccc(C)c1)c1c(O)c2ccccc2oc1=O | 10 | – | – | 0.5 | –
29 | CCC/C(=N\Cc1ccccc1)c1c(O)c2ccccc2oc1=O | ≥ 100 | – | – | – | –
30 | C/C(=N\Cc1ccccc1C)c1c(O)c2ccccc2oc1=O | ≥ 100 | – | – | – | –
31 | C/C(=N\Nc1ccccc1)c1c(O)c2ccccc2oc1=O | 2 | – | – | 13.5 | –
32 | C/C(=N\CCO)c1c(O)c2ccccc2oc1=O | 92 | 87 | Active | 1 | IC50 (HL-60): 590 µM
33 | CC/N=C(\C)c1c(O)c2ccccc2oc1=O | 47 | – | – | 2.1 | –
34 | C/C(=N\CC(C)C)c1c(O)c2ccccc2oc1=O | ≥ 100 | 22 | – | < 0.34 | –
35 | C/C(=N\C(C)C)c1c(O)c2ccccc2[nH]c1=O | ≥ 100 | 18 | – | – | –
36 | Cc1ccc2c(c1)C(=O)[C@]1(O)CCN(c3ccccc3)C1=N2 | 0.5 | 99 | Active | – | IC50 [9]: 0.01 µM; Kd [10]: 0.4 µM
